Screening data as filed in PubChem.
Compounds with a hit are over-represented: about 4.7% of the library has one in this group of screens.
MT1-MMP act inh: inhibitors of human MT1-MMP activation. GFP/RFP ratio change, % at 20 µM. hit rate 0.061% among 360,000. HT1080 RFP-PRO-GFP cells, GFP/RFP ratio fluorescence, overnight; percent of plate control window, DMSO zero. AID 651647. P50281;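 active = GFP/RFP ratio change of at least 30% with cell ATP level not reduced by more than half and red fluorescence within 50% of control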
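Read-out: GFP/RFP fluorescence ratio; Test system: RFP-PRO-GFP reporter HT1080 cells; Compound dosing: single-point 20 µM compound, 1% DMSO; Times: overnight compound exposure at 37 °C.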
GRIN3A LBD mod: NR3A (human) ligand-binding domain modulation; NR3A LBD differential scanning fluorimetry, Tm shift; 0% = protein alone, 100% = glycine-bound protein; Tm shift relative to glycine control, % at 25 µM; hit rate 2.5% among 340,000; AID 1259313;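 active = melting temperature shift of at least 10% of the positive control shift, at one fixed dose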
MPTP block: inhibitors of mitochondrial permeability transition pore | isolated mouse mitochondria, Ca2+ swelling absorbance, 30 min | inhibition, % at 10 µM | hit rate 1.4% among 360,000;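 active = inhibition of 50% or more, scaled per plate between neutral and stimulator controls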;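 note: 0% = DMSO wells given calcium and 100% = 1 mM EGTA wells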
ADAM17 inh: inhibits human ADAM17; recombinant ADAM17, EDANS/DABCYL FRET peptide cleavage; inhibition, % at 6.95 µM; hit rate 0.83% among 370,000; AID 720648;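 active = inhibition above the mean of compounds lying between control limits plus 3 SD, set per campaign, cut at about 8.5% in these data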;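 note: 0% = DMSO-only wells as the low control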
Target sequence (P78536 215-824 limits assumed): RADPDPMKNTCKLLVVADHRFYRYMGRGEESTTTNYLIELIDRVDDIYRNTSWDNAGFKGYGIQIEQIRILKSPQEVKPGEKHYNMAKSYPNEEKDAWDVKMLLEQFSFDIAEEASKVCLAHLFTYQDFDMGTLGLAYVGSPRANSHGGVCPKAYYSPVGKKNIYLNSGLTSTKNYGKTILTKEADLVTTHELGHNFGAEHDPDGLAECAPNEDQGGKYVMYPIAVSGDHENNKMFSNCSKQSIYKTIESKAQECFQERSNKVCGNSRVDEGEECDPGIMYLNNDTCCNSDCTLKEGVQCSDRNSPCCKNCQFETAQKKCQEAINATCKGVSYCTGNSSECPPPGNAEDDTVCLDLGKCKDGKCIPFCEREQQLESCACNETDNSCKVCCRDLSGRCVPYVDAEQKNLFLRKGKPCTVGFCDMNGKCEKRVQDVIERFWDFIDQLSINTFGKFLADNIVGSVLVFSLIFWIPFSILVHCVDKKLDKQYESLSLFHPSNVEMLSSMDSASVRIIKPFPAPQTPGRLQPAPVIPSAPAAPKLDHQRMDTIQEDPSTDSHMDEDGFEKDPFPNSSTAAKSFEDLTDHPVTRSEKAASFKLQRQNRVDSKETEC
ADAM10 inh: ADAM10 inhibition, QFRET primary screen; inhibition, % at 7 µM; O14672; AID 720582; hit rate 0.62% among 370,000; recombinant ADAM10, EDANS/DABCYL FRET peptide cleavage, 3 h;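 active = inhibition above a per-campaign cutoff equal to the mean of compounds falling between control-based bounds plus 3 SD, cut at about 20% in these data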;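 note: 0% = DMSO wells while the 100% control is not disclosed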
SKN-1 block: inhibitors of C. elegans SKN-1; C. elegans VP596 Pgst-4::GFP/RFP ratio, acrylamide-induced, 24 h; inhibition, % at 21.8 µM; hit rate 0.49% among 360,000;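 active = interference check ratio from 0.5 to 1.5 plus GFP to RFP signal ratio inhibition reaching or exceeding a fixed threshold, cut at about 30% in these data, passing the limit was not always enough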
Numbers without * were called inactive; i = inactive; . = not tested or not shown.

SMILES | MT1-MMP act inh | GRIN3A LBD mod | MPTP block | ADAM17 inh | ADAM10 inh | SKN-1 block
O=C(N/N=C/c1c[nH]c2ccccc12)C1CC1c1ccccc1 (centres undefined) | -13 | 10* | -1 | 1 | 5 | 26
Cc1ccc2nc(NC(=O)c3ccc(Br)o3)sc2c1 | 2 | 18* | 2 | -3 | 0 | 4
O=C(NCc1ccco1)c1ccc(S(=O)(=O)N2CCOCC2)cc1 | 3 | -1 | -1 | 0 | -2 | -27
CCOc1ccccc1Oc1cn[nH]c1-c1ccc(OCC(=O)NN)cc1O | 2 | -2 | 0 | 4 | 10 | 5
Cc1ccc(S(=O)(=O)Nc2nc(C)c(C(=O)NNS(=O)(=O)c3ccccc3)s2)cc1 | -5 | -2 | 0 | -2 | 2 | -10
C=CCn1c(SCC(=O)Nc2ccc(F)cc2)nc2cc(C(=O)O)ccc2c1=O | -3 | 15* | 0 | 0 | -9 | 6
O=C(O)c1ccc(/C=C2/SC(=S)N(Cc3ccccc3)C2=O)cc1 | 2 | 20* | 2 | -4 | -5 | 27
CC1(C)CC2CC(C)(CN2S(=O)(=O)c2ccc(C(=O)Nc3cccc(S(=O)(=O)N4CCOCC4)c3)cc2)C1 (centres undefined) | -13 | -7 | 17 | 20* | 26* | 6
CCN(CC)C(=O)COc1ccc(N(C)S(=O)(=O)c2ccc(NC(C)=O)cc2)cc1 | -1 | -2 | 0 | -2 | 0 | -6
CN(c1ccc(OCc2nnc(-c3ccccc3)o2)cc1)S(=O)(=O)c1ccccc1 | 5 | 20* | -2 | 2 | 3 | 20
CNC(=S)Nc1ccc2nc(C)oc2c1 | 0 | -1 | 1 | -2 | -11 | -11
NC1=NC(=O)/C(=C/c2ccccc2OS(=O)(=O)c2ccc3ccccc3c2)S1 | 2 | 18* | 0 | -3 | -8 | 5
COc1ccc(OC)c(NC(=O)c2cc(-c3c(C)cc(C)cc3O)n[nH]2)c1 | 7 | 7 | 2 | -42 | -71 | 3
Nc1c2c(nc3ccc(Br)cc13)N(c1ccccc1)CC2 | 3 | 10* | 9 | -7 | -20 | 3
O=C(O)c1ccccc1NS(=O)(=O)c1ccc(NN=Cc2ccccc2F)c([N+](=O)[O-])c1 | 8 | 10* | 45 | -3 | 8 | 7
COc1cc(/C=N/NC(=O)c2cc(-c3ccccc3)nc3ccccc23)ccc1O | 3 | 6 | 0 | 1 | 8 | 21
COc1ccccc1NC(=O)COC(=O)C1CC(=O)N(c2ccc3c(c2)OCCO3)C1 (centres undefined) | -1 | -1 | 0 | -3 | -6 | 4
Cc1ccccc1NC(=O)c1cc2ccccn2n1 | 0 | 2 | 1 | -4 | -3 | 0
C/C(=N\NS(=O)(=O)c1ccccc1)c1cccc(NC(=O)c2cccc(Cl)c2)c1 | 0 | 15* | 2 | 6 | -2 | 3
CC(=O)NCCn1c(C)cc2ccccc21 | -2 | -2 | 3 | -10 | -33 | 49*
COc1cccc(OCC(=O)Nc2ccncc2)c1 | 2 | 0 | 0 | 1 | -8 | -5
CCOC(=O)C1=C(c2ccccc2)N=c2s/c(=C\c3cccc(O)c3)c(=O)n2C1c1cccs1 (centres undefined) | -30 | 14* | 11 | 5 | 9 | 2
O=C(Nc1cccc(-c2csc(Nc3ccc(Cl)cc3)n2)c1)c1cccc(C(F)(F)F)c1 | 12 | 26* | 7 | 7 | 16 | -2
CSCCC(c1nc2ccccc2[nH]1)n1c(=O)c(-c2ccco2)nc2ccccc21 (centres undefined) | -2 | . | 4 | -21 | -67 | 9
Cc1cc([N+](=O)[O-])ccc1P(=O)(O)c1ccc([N+](=O)[O-])cc1C | 0 | 15* | 4 | -2 | 4 | 21
SMILES | MT1-MMP act inh | GRIN3A LBD mod | MPTP block | ADAM17 inh | ADAM10 inh | SKN-1 block
Cc1ccc(C)c(-n2c(CNC(=O)c3ccco3)nnc2SCC(=O)N2CCc3ccccc32)c1 | 0 | 0 | -1 | -1 | 5 | 39*
Cc1nc2ccc(NC(=O)c3sccc3C)cc2s1 | 5 | 32* | -2 | -3 | -8 | 25
COc1ccc(/C=C2\CCCC3C2=NN(C(=O)CSc2ncn[nH]2)C3c2ccc(OC)cc2)cc1 (centres undefined) | -12 | -7 | 0 | 3 | 11 | 4
COc1ccc(Nc2nnc(SCc3cn4c(C)cccc4n3)s2)cc1 | 0 | -9 | 3 | 0 | -2 | 8
CSc1nc(/C=C2\C=Nc3ccccc32)c(O)n1C | 11 | 0 | -1 | 2 | 4 | -1
Cc1c(C(=O)Nc2ccc3c(c2)OCO3)sc2nc(-c3ccccc3)cn12 | 5 | 27* | 9 | 0 | 9 | 7
S=c1[nH]c2ccc3ccccc3c2[nH]1 | 1 | -1 | 0 | -2 | -11 | 1
COC(=O)c1ccc(C(C(=O)NCc2ccccc2)N(Cc2cccs2)C(=O)c2cnccn2)cc1 (centres undefined) | 4 | -4 | 1 | -2 | 7 | 19
CN(C)C1=NC[C@H](Cc2ccccc2)N1CC1CCC(C(C)(C)C)CC1 (some centres undefined) | 5 | -3 | 3 | . | . | 6
O=C(Nc1ccccc1)OCCCCCOC(=O)Nc1ccccc1 | -2 | 46* | 0 | -4 | -1 | 0
CN(C)C(=O)CCCCCCCCC(=O)N(C)C | -3 | 1 | 1 | 3 | 12 | 10
CN(C)C(CNC(=O)c1ccc2ccccc2c1)c1ccco1 (centres undefined) | -1 | -2 | -5 | -2 | 0 | -4
O=C(Nc1ccc(Cl)cc1)c1nc[nH]c1C(=O)NCCN(CCNC(=O)c1[nH]cnc1C(=O)Nc1ccc(Cl)cc1)CCNC(=O)c1[nH]cnc1C(=O)Nc1ccc(Cl)cc1 | -10 | 19* | 2 | . | . | 10
Nc1ncc(Br)cc1S(=O)(=O)NCCC(=O)Nc1cccc(Cl)c1 | 1 | 23* | 4 | -2 | 2 | -3
CC1CN(S(=O)(=O)c2cccc(C(=O)OCC(=O)Nc3ccc4c(c3)OCO4)c2)CC(C)O1 (centres undefined) | -7 | 3 | -2 | 0 | 9 | 44*
O=C(CN1C(=O)COc2ccccc21)NCCCN1CCN(c2ccccc2F)CC1 | 4 | 0 | 0 | -4 | -4 | 4
CCc1ccc2oc(C(=O)NCCc3ccc(S(N)(=O)=O)cc3)cc(=O)c2c1 | 6 | 15* | -2 | -6 | -13 | 3
Cc1ccc(S(=O)(=O)CCC(=O)OCC(=O)NCCc2ccccc2)cc1 | -3 | 15* | 1 | -2 | -5 | 0
O=C(CNS(=O)(=O)c1ccccc1)Nc1ccccc1Br | 1 | 2 | -1 | -4 | -1 | 27
O=C(Nc1cccc(NC(=O)c2ccc(-c3ccc(Br)cc3)o2)c1)c1ccco1 | 5 | 31* | 15 | -68 | -184 | 19
Cc1cccc(OCCCCCNCCO)c1 | 3 | 1 | 1 | -4 | 1 | 4
c1ccc(-c2cnc(-c3ccccc3)nn2)cc1 | 4 | 0 | 0 | -4 | 8 | 52*
